For this assay, the target named is Hck^3D V284C (Homo sapiens, UniProt P08631, V276C). Briefly: Inhibitor IC50 determination, fluorescent SFK peptide kinase assay. To be noted: 1 mM ATP. The format is biochemical. In short, it runs like this:
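Kinase concentrations were set in the linear range by prior titration: Src3D WT or V284C at 7.5 nM, Hck3D WT or V284C at 5 nM. Kinase was incubated 30 min with test compound (30 μM top, 3-fold serial dilutions, 10 points) and 1 mM ATP in HEPES pH 7.5 buffer with MgCl2, EGTA, BSA, vanadate and BME. Then 20 μM pyrene-labelled SFK peptide was added for 2 h. Fluorescence was read at ex 344/em 405 nm, in triplicate.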

Hck^3D V284C, sequence (P08631 81-526 V276C): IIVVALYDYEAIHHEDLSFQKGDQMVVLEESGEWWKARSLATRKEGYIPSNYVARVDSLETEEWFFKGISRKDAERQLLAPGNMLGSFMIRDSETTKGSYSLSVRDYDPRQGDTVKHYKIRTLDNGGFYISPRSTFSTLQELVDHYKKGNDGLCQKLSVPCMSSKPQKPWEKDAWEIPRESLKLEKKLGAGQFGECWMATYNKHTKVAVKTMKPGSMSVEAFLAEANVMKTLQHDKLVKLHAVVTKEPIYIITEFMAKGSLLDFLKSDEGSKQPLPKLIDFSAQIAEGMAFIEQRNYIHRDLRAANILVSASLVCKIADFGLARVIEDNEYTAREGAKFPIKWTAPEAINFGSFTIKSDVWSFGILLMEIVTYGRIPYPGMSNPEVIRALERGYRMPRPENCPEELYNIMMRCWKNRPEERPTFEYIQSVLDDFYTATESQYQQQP

`CNC(=O)C(C#N)=Cc1c(C#Cc2cc(NC(=O)c3cccc(C(F)(F)F)c3)ccc2C)c2cncnc2n1CCOC` [compound 3, (E)- and (Z)-N-(3-((6-(2-cyano-3-(methylamino)-3-oxoprop-1-en-1-yl)-7-(2-methoxyethyl)-7H-pyrrolo[2,3-d]pyrimidin-5-yl)ethynyl)-4-methylphenyl)-3-(trifluoromethyl)benzamide]: the “inhibition of Hck V284C (IC50, Figure 4C)” value is on record as “potently inhibited”.

For the origin of these results see paper PMC6474823 (Molecular cell, 2019).
